The assay deals with M18 aspartyl aminopeptidase (Plasmodium falciparum 3D7). Kind of assay: inhibition of malaria M18 aspartyl aminopeptidase – biochemical, QFRET fluorogenic substrate, set 2, counter-screen for PfM1 aminopeptidase inhibitor project, dose response (AID 602212). An outline of the steps: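 Test system – recombinant Plasmodium falciparum M18 aspartyl aminopeptidase, purified enzyme · Amount – 5 µg/mL PfM18AAP · Replication – each concentration tested in triplicate · Detection – released NHMec fluorescence, excitation 370 nm, emission 460 nm · Buffer or medium – Cobalt-containing Tris buffer, pH 7.5 · Reagent – 0.1 mM H-Glu-NHMec substrate · Schedule – Enzyme–substrate reaction with compound, 90 min, room temperature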
For orientation: A counterscreen serves to expose hits that act by an unwanted route or on another target.

Each structure is given as a SMILES string. Calls of active or inactive are those of the source.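 The calls were made as follows: active = inhibition of 30% or more at any tested concentration; inactive = the rest.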

The values below come from PubChem BioAssay AID602212 (Southern Research Specialized Biocontainment Screening …, 2012).

On to `O=C(NCc1ccccc1)C1CCN(S(=O)(=O)c2ccc(Br)s2)CC1`, for which the call was inactive.

Consider `CC[C@H](C)[C@H](NC(=O)c1ccc(C(C)(C)C)cc1)C(=O)NCc1ccc2c(c1)OCO2`, for which the compound was called inactive. To `CC[C@H](C)[C@H](NC(=O)c1ccc(C(C)(C)C)cc1)C(=O)NCc1ccc(Cl)cc1` belongs “inactive”; to `CC[C@H](C)[C@H](NS(=O)(=O)c1ccc(Br)s1)C(=O)NCc1ccc(Cl)cc1`, “inactive”. Regarding `O=C(NCc1ccc(F)cc1)C1CCN(S(=O)(=O)c2ccc(Br)s2)CC1`, the outcome was inactive. To `O=C(NCc1ccc2c(c1)OCO2)C1CCN(S(=O)(=O)c2ccc(Br)s2)CC1` belongs “inactive”; to `CC[C@H](C)[C@H](NS(=O)(=O)c1ccc(Br)s1)C(=O)NCc1ccc2c(c1)OCO2`, “inactive”. For the compound `O=C(NCc1ccc(Cl)cc1)C1CCN(S(=O)(=O)c2ccc(Br)s2)CC1`, the call was inactive.
